GSTO1 inh: blocks human GSTO1 in RBBP9 counter-screen. P78417. recombinant GSTO1, activity-based probe fluorescence polarization. inhibition, % at 5.96 µM. 1.1% of 300,000 active. AID 1974;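 active = inhibition above the campaign mean inhibition plus 3 SD, cut at about 35% in these data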;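 note: 0% = GSTO1-1 with DMSO and 100% = wells lacking GSTO1-1 enzyme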
Target sequence (P78417 whole entry, looked up): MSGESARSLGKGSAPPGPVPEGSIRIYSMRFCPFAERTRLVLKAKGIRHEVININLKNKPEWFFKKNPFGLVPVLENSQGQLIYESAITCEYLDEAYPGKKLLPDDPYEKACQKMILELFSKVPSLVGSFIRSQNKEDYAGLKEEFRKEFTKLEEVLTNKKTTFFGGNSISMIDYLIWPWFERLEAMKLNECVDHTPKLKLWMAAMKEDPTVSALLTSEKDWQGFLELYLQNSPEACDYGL
Apaf-1 inh: blocks human Apaf-1 apoptosome activity; 0.71% of 330,000 active; inhibition, % at 20 µM; reconstituted apoptosome caspase-3 activity, DEVD-Rh110 fluorescence; O14727; active = inhibition of at least 40% at 20 µM;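 note: plate controls were DMSO wells for no effect and DEVD-CHO caspase inhibitor wells for full effect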
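System: Apoptosome proteins | Medium: Hepes pH 7.5 with detergent and BSA | Also added: Cytochrome c trigger plus (Z-DEVD)2-Rh110 caspase-3 substrate | Incubation: 30 min compound preincubation, 50 min activation, room temperature | Detection: Rhodamine 110 fluorescence at Ex 480/Em 540 nm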
PAD4 inh: PAD4 (human) enzyme inhibition; recombinant PAD4, RCA probe fluorescence polarization; 0.41% of 330,000 active; Q9UM07; AID 485272; inhibition, % at 6.36 µM;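 active = percent inhibition above a cutoff equal to the mean of all tested compounds plus 3 SD, cut at about 15% in these data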;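 note: 0% = PAD4 with RCA probe and DMSO and 100% = probe without PAD4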
CTSL1 counter: cathepsin L1 inhibition, PFM18AAP counter-screen; recombinant F. hepatica cathepsin L1, Z-Leu-Arg-MCA fluorescence; inhibition, % at 5.96 µM; 0.49% of 300,000 active;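 active = inhibition above the mean of all tested compounds plus 3 SD, set per screening campaign, cut at about 17% in these data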;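 note: 0% = plate median of test compound wells and 100% = 1 µM Z-Phe-Ala-diazomethylketone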
TDP2 inh: TDP2 (human) inhibition, absorbance primary screen; 0.34% of 370,000 active; inhibition, % at 12.8 µM; AID 720702; O95551; recombinant TDP2, T5PNP hydrolysis, p-nitrophenol absorbance 415 nm;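 active = inhibition above the mean of all tested compounds plus 3 SD, set per campaign, cut at about 25% in these data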;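 note: 0% = DMSO with enzyme and 100% = buffer with substrate but no TDP2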
Target sequence (O95551 whole entry, looked up): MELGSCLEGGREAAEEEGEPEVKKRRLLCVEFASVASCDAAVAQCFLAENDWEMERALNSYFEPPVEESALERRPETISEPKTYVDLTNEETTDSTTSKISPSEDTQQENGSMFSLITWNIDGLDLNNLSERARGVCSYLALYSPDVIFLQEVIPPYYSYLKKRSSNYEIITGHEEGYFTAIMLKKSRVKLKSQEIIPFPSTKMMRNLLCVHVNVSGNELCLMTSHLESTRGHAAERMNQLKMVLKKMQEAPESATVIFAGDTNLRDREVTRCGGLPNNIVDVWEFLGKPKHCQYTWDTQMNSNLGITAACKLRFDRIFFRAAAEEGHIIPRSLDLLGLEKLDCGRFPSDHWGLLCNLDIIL
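Test system: Human TDP2 enzyme | Reagent: 5 mM T5PNP | Compound dosing: 12.8 µM single point, 1% DMSO | Incubation: Enzyme reaction with compound for 2 h at 37 °C | Technique: p-Nitrophenol epi absorbance | Read-out: % inhibition relative to enzyme-containing and enzyme-free wells | Benchmarks: High control without enzyme, low control DMSO plus TDP2 | Replicates: Singlicate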
Starred values were filed as active, the others as inactive; . = no result given. A selection: hits, their analogues and other compounds. The true share with any hit is near 1.8%.

SMILES | GSTO1 inh | Apaf-1 inh | PAD4 inh | CTSL1 counter | TDP2 inh
O=C1c2sc3nc4n(c(=O)c3c2CCC1Br)CCCCC4 (stereo not given) | 55.0* | 10.9 | -2.1 | 0.8 | -2.1
COC(=O)CN(C#N)c1nc(NC(C)C)nc(OC)n1 | 6.8 | 1.2 | 3.5 | 80.5* | 6.3
CCNc1nc(SC)nc(N(C#N)CC(=O)OC)n1 | -3.2 | 2.0 | -0.7 | 62.2* | 16.1
Cc1ccc(C2C(C#N)=C(N)N(N(C)C)C3=C2C(=O)CCC3)cc1 (stereo not given) | -3.3 | -0.6 | 2.1 | -1.3 | -19.0
CCCCCN=C(N)N/N=C/c1c[nH]c2ccc(OC)cc12 | -3.4 | 78.2* | -1.4 | 4.1 | -14.1
O[C@@H](c1cc(C(F)(F)F)nc2c(C(F)(F)F)cccc12)[C@H]1CCCCN1 | 3.8 | 51.9* | -2.5 | -0.5 | -8.5
COc1cccc(N(C)C(=O)[C@@H](C)[C@@H](O)c2ccc(Cl)cc2)c1 | . | . | . | . | -5.0
Cc1cc2ccccn2c1C(=O)c1ccc([N+](=O)[O-])o1 | 86.4* | 4.1 | -0.7 | 8.2 | 7.4
COc1ccccc1NC(=O)CC(c1ccc(F)cc1)c1ccco1 (stereo not given) | 0.8 | -0.6 | -2.4 | 21.4* | -7.8
CCCC/C=C1/[C@H](c2ccccc2)N(C)C2=N[C@H](c3ccccc3)CC(=O)N21 | . | . | . | . | 0.1
O=C(Cc1cn(Cc2ccccc2)c2ccccc12)Nc1ccc(Nc2cccnc2)c(Br)c1 | . | . | . | . | 3.3
O=C(Nc1ccncc1)c1cccc(S(=O)(=O)N2CCc3ccccc32)c1 | -6.6 | 20.9 | -4.5 | 16.8* | -13.2
Cc1ccccc1C(=O)NC1CCCCN(Cc2cccc(F)c2)C1=O (stereo not given) | . | . | . | . | 3.0
O=C(NCc1cccnc1)NC1(C(F)(F)F)Oc2ccc(Cl)cc2O1 (stereo not given) | 27.0 | 1.9 | -5.9 | 0.0 | .
C/C(CC(=O)Nc1ccc(Cl)c(Cl)c1)=N\NC(N)=S | -10.9 | 2.8 | -6.5 | 30.3* | 5.6
COc1ccccc1NS(=O)(=O)c1ccc(Cl)c(NC(=O)C(C)N2C(=O)c3ccccc3C2=O)c1 (stereo not given) | 6.3 | 17.4 | -7.4 | 24.8* | 1.6
C=CCC(CC=C)(NC(=O)c1ccccc1)c1ccccc1 | 7.5 | -0.7 | -1.4 | 4.5 | -2.3
COc1cc(/C=N/Nc2nc3ccccc3[nH]2)cc(OC)c1O | 73.3* | 8.9 | -10.8 | 10.8 | 2.6
CNC[C@@H]1Oc2ccc(NC(=O)Nc3cccc4ccccc34)cc2C(=O)N([C@@H](C)CO)C[C@@H]1C | . | 57.2* | -1.6 | . | .
COc1cccc(N2C(=O)N(c3ccccc3)C3CS(=O)(=O)CC32)c1 (stereo not given) | -5.5 | -32.6 | -1.7 | 5.1 | -0.1
CC(C)CCN(C)C1CCN(C(=O)NCc2ccccc2)CC1 | . | . | . | . | -20.6
Cc1c(N2C(=O)c3ccc4c5c(ccc(c35)C2=O)CC4)c(=O)n(-c2ccccc2)n1C | 35.6* | 13.0 | 1.5 | 1.3 | .
CC(C)(C)OC(=O)NCCc1ccccc1/C=C/S(=O)(=O)NCc1ccccc1 | . | . | . | . | 0.3
Cc1ccc(NC(=S)NNC(=S)Nc2cccc(C(F)(F)F)c2)cc1 | 38.0* | 7.2 | 1.1 | 0.0 | -12.2
Cc1ccccc1NS(=O)(=O)c1ccc(C(=O)N2CCC2)cc1 | 8.6 | 5.0 | -3.7 | 18.6* | -9.8
SMILES | GSTO1 inh | Apaf-1 inh | PAD4 inh | CTSL1 counter | TDP2 inh
C#CCOCCOCCOCCNc1nc(N2CCN(C(=O)CCCCCCCCCCNC(=O)[C@H](CO)n3cc(CCCSC)nn3)CC2)nc(N2CCN(C(=O)CCCCCCCCCCNC(=O)[C@H](CO)n3cc(CCCSC)nn3)CC2)n1 | -38.9 | 25.6 | -1.9 | -2.0 | -2.7
C#CC(=O)N(c1ccc(OC)cc1OC)C(C(=O)NC1CCCC1)c1cccs1 (stereo not given) | 14.5 | 8.9 | -0.5 | 29.5* | 6.0
O=C(Nc1ccccc1)OCCN1C(=O)CCC12CCC(c1ccc(Cl)cc1)CC2 (stereo not given) | . | . | . | . | -1.9
CC(=O)O[C@H]1CC(C)(C)C(=C=C/C(C)=C/C=C/C(C)=C/C=C/C=C(C)/C=C/C=C(\C)C(=O)C[C@@]23O[C@]2(C)C[C@@H](O)CC3(C)C)[C@](C)(O)C1 | 2.3 | -2.8 | 0.9 | 33.9* | .
CCN(CC)S(=O)(=O)c1ccc(N2CCCC2)c(NC(=O)CC(C)(C)C)c1 | 7.9 | -3.9 | 2.5 | 19.8* | 3.3
CC(=O)Nc1ccc(S(=O)(=O)NCC2CCN(C(=O)C(=O)c3cc4ccccc4o3)CC2)cc1 | . | . | . | . | 11.8
COC(=O)CCCC1=CC2=C(c3ccccc3)C(=O)C(C)(OC(=O)C3CCCC3)C(=O)C2=CN1c1ccccc1 (stereo not given) | 35.3* | 17.5 | -7.7 | 2.5 | 16.2
[O-]C(=C(C(=S)Nc1cccc2ccccc12)[n+]1cccc(CO)c1)c1ccc(Cl)s1 | . | . | . | . | -0.9
Clc1ccc(-c2nnc3sc(Cc4cccs4)nn23)cc1 | -9.4 | 58.5* | -1.5 | -1.1 | -5.1
Cc1[nH][nH]c(=O)c1C(c1cc2c(cc1Br)OCO2)c1c(C)[nH][nH]c1=O | 16.3 | 4.4 | -14.9 | 1.2 | 0.0
COc1cccc(/C=C2\N=C(C3CCCCC3)OC2=O)c1OC | 4.0 | -15.5 | 3.5 | 19.8* | 7.4
O=CN1CCN(C(=O)C2CCN(c3ncnc4c3sc3cccc(F)c34)CC2)CC1 | . | . | . | . | -7.3
NC(=O)c1c(N)[nH]c(C(=O)c2ccccc2)c1-c1ccccc1Cl | . | . | . | . | 3.6
Cc1ccc(CN2CCN(/N=C/c3ccc(O)c(O)c3)CC2)cc1 | 35.9* | -2.3 | 6.7 | 1.2 | -9.5
O=[N+]([O-])c1ccc(N2CCN(c3ccccc3O)CC2)c(Cl)c1 | -0.5 | 18.4 | -6.8 | 0.1 | 4.4
